The source made the active and inactive calls. No cut-off for these calls is given here.
What was measured:
Type in all cases: cell-based
[1] = target: T1, Oxysterols receptor LXR-alpha (Homo sapiens) (UniProt Q13133); assay: Transactivation of human Gal4-fused LXRalpha LBD expressed in HEK293T cells at 30 uM after 12 to 14 hrs by dual-glo luciferase assay
T1 sequence (whole entry): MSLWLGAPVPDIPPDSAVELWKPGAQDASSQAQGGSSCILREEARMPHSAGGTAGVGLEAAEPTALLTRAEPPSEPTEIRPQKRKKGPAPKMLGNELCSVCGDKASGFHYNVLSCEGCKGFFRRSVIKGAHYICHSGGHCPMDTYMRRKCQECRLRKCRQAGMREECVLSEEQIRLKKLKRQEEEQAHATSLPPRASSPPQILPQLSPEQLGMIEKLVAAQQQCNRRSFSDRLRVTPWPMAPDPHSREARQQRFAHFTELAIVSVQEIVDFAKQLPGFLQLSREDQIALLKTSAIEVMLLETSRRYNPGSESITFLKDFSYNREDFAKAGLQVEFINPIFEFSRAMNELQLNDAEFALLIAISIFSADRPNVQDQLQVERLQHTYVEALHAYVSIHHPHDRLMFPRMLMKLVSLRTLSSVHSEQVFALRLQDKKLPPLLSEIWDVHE
How it was run: (§1)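 Single-concentration selectivity profiling in Gal4-hybrid reporter gene assays in HEK293T cells. Each nuclear receptor construct (RAR, PPAR, LXR, FXR, CAR, VDR, PXR, RXR) was tested at 30 μM.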

[2] = target: T2, Bile acid receptor (Homo sapiens) (UniProt Q96RI1); assay: Transactivation of human Gal4-fused FXR LBD expressed in HEK293T cells at 30 uM after 12 to 14 hrs by dual-glo luciferase assay; how it was run: as §1
T2 sequence (whole entry): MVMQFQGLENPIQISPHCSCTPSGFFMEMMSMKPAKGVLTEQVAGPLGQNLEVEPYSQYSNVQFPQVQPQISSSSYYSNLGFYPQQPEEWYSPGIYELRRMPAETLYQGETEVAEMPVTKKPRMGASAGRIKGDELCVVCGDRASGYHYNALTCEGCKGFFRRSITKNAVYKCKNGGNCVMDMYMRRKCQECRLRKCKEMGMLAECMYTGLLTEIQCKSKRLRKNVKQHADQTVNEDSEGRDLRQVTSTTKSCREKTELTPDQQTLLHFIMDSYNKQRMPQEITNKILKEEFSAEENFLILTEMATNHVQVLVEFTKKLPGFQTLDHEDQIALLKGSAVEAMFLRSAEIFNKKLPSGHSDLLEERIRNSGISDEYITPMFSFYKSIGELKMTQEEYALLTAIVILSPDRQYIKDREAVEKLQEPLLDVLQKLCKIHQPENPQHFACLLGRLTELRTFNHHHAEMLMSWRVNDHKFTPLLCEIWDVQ

[3] = target: T3, Retinoic acid receptor beta (Homo sapiens) (UniProt P10826); assay: Transactivation of human Gal4-fused RARbeta LBD expressed in HEK293T cells at 30 uM after 12 to 14 hrs by dual-glo luciferase assay; how it was run: as §1
T3 sequence (whole entry): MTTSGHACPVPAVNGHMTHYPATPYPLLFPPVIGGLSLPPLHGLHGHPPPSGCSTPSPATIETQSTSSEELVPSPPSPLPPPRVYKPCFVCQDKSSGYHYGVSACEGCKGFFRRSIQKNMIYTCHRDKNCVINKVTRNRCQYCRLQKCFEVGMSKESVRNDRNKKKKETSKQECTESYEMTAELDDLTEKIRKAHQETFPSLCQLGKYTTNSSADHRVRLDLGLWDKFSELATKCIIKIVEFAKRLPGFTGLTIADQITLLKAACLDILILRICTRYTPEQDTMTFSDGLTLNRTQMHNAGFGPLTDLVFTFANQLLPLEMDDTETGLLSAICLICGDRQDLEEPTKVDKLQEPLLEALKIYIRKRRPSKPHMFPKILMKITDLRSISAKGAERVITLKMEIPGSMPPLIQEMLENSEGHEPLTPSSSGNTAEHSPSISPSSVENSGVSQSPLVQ

[4] = target: T4, Vitamin D3 receptor (Homo sapiens) (UniProt P11473); assay: Transactivation of human Gal4-fused VDR LBD expressed in HEK293T cells at 30 uM after 12 to 14 hrs by dual-glo luciferase assay; how it was run: as §1
T4 sequence (whole entry): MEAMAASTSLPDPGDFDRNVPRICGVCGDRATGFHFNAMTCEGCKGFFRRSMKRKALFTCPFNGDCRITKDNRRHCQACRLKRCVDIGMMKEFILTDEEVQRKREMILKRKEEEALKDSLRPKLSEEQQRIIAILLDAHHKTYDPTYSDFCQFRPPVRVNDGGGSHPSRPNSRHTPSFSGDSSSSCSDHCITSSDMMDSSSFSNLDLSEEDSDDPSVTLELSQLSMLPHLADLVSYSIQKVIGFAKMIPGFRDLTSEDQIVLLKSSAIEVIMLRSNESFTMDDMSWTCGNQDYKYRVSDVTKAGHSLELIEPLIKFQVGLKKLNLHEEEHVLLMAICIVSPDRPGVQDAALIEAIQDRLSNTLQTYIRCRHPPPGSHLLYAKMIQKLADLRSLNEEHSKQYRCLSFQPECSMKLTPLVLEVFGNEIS

[5] = target: T5, Retinoic acid receptor RXR-alpha (Homo sapiens) (UniProt P19793); assay: Transactivation of human Gal4-fused RXRalpha LBD expressed in HEK293T cells at 30 uM after 12 to 14 hrs by dual-glo luciferase assay; how it was run: as §1
T5 sequence (whole entry): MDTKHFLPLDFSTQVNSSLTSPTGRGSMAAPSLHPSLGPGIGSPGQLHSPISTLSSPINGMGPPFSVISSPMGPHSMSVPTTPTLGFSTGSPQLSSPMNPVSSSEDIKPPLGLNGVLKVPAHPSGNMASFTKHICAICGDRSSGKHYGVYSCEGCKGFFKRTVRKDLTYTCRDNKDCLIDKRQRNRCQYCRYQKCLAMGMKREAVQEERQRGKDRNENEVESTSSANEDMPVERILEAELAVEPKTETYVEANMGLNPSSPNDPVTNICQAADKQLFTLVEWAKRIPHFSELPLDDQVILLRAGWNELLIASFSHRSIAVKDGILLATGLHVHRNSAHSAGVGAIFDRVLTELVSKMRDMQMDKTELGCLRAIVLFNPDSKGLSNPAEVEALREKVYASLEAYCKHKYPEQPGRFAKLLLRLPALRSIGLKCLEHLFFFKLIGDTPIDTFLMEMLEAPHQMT

Activity [1]: inactive
Activity [2]: inactive
Activity [3]: inactive
Activity [4]: inactive
Activity [5]: Active
SMILES: CC1=C2[C@H](/C=C(\C)C(=O)O)CC[C@@H](C)[C@H]2CC1 [VALERENIC ACID]

From ChEMBL document CHEMBL4145619, “Computer-Assisted Discovery of Retinoid X Receptor Modulating Natural Products and Isofunctional Mimetics” (J Med Chem, 2018)
